Test results: ChEMBL document CHEMBL3600351, “Exploiting translational stalling peptides in an effort to extend azithromycin interaction within the prokaryotic ribosome nascent peptide exit tunnel” (Bioorg Med Chem, 2015)
≈ marks a conversion by molar mass, not a printed value. Calls of active or inactive are those of the source. The calls are words filed in the database; no cut-off is given here.

Assays:
Escherichia coli [1] = experiment: Antibacterial activity against Escherichia coli ATCC 27856 assessed as inhibition of bacterial growth after 18 hrs by liquid microdilution method; format: functional
Summary of the method: (§1)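 Liquid microdilution. Overnight 37 °C cultures, E. coli ATCC 27856 in LB and S. aureus ATCC 29213 in TSB, diluted 1:1000 in the same medium and exposed to compound. Growth was taken from OD600 before and after 18 h at 37 °C. MIC50 is the read-out. Triplicate, normalized to an internal vehicle control.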

Staphylococcus aureus [2] = experiment: Antibacterial activity against Erm+ methicillin-resistant Staphylococcus aureus ATCC 33591 assessed as inhibition of bacterial growth after 18 hrs by liquid microdilution method; format: functional
Summary of the method: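 MRSA grown overnight at 37 °C in Nutrient broth, diluted 1:1000 in the same medium, then plated with the compounds. Growth was judged by comparing OD600 before and after 18 h at 37 °C. MIC50 was taken by liquid microdilution. Vancomycin was the positive control. Each compound was run in triplicate and standardized against an internal vehicle control.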

[3] = Inhibition of ribosome nascent peptide exit tunnel in Escherichia coli S30 extract assessed as inhibition of prokaryotic translation in presence of amino acids incubated for 20 mins by luciferase reporter gene assay
Summary of the method: (§2)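 E. coli S30 cell-free extract with all amino acids, preincubated with compound for 20 min at room temperature. Luciferase control template added, translation run 60 min at 37 °C, then stopped by 5 min on ice. Luminescence was read after luciferin addition. IC50 from nonlinear fit, triplicate, normalized to vehicle control.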

Staphylococcus aureus [4] = experiment: Antibacterial activity against Staphylococcus aureus ATCC 29213 assessed as inhibition of bacterial growth after 18 hrs by liquid microdilution method; format: functional; conditions: ATCC 29213, 18 h; summary of the method: as §1
[5] = Binding affinity to ribosome nascent peptide exit tunnel in rabbit reticulocyte extract assessed as inhibition of eukaryotic translation in presence of amino acids incubated for 20 mins by luciferase reporter gene assay; parameters: species or system Oryctolagus cuniculus
Summary of the method: as §2, with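 “Nuclease-treated rabbit reticulocyte lysate” for “E. coli S30 cell-free extract”, “90” for “60”, “30” for “37”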

Staphylococcus aureus [6] = experiment: Ratio of MIC50 for Staphylococcus aureus ATCC 29213 in absence of 50% bovine serum to MIC50 for Staphylococcus aureus ATCC29213 in presence of 50% bovine serum; format: functional
Summary of the method: (§3)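 S. aureus ATCC 29213 overnight culture (37 °C) diluted 1:1000 in 50% bovine serum/broth and run by liquid microdilution. Growth was taken from OD600 change over 18 h at 37 °C to give MIC50, in triplicate against a vehicle control. The enhancement ratio is MIC50 without serum divided by MIC50 with serum.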

Escherichia coli [7] = experiment: Inhibition of ribosome nascent peptide exit tunnel in Escherichia coli S30 extract assessed as inhibition of prokaryotic translation in presence of amino acids incubated for 20 mins by luciferase reporter gene assay relative to azithromycin
Staphylococcus aureus [8] = experiment: Antibacterial activity against Staphylococcus aureus ATCC 29213 assessed as inhibition of bacterial growth after 18 hrs in presence of 50% bovine serum by liquid microdilution method; format: functional; conditions: ATCC 29213, 18 h; summary of the method: as §3

Row | Structure (SMILES) | MIC50 (Escherichia coli [1]; ATCC 27856, 18 h) [µg/mL] | MIC50 (Staphylococcus aureus [2]) | IC50 [3] [nM] | MIC50 (Staphylococcus aureus [4]) [µg/mL] | IC50 [5] [nM] | Ratio (Staphylococcus aureus [6]) | fold change (FC) (Escherichia coli [7]) | MIC50 (Staphylococcus aureus [8]) [µg/mL] | MIC50 (Escherichia coli [1])
1 | CC[C@H]1OC(=O)[C@H](C)[C@@H](O[C@H]2C[C@@](C)(OC)[C@@H](O)[C@H](C)O2)[C@H](C)[C@@H](O[C@@H]2O[C@H](C)C[C@H](N(C)C)[C@H]2O)[C@](C)(O)C[C@@H](C)CN(CCCCc2cn(CCn3ccc4ccccc43)nn2)[C@H](C)[C@@H](O)[C@]1(C)O | 64 (≈ 63.9 µM) | inactive | 128 | 1.56 (≈ 1.56 µM) | > 250000 | 10 | 2.3 | 0.16 | –
2 | CC[C@H]1OC(=O)[C@H](C)[C@@H](O[C@H]2C[C@@](C)(OC)[C@@H](O)[C@H](C)O2)[C@H](C)[C@@H](O[C@@H]2O[C@H](C)C[C@H](N(C)C)[C@H]2O)[C@](C)(O)C[C@@H](C)CN(Cc2ccc(-c3cn(CCn4ccc5cc(F)ccc54)nn3)cc2)[C@H](C)[C@@H](O)[C@]1(C)O | 64 (≈ 60.8 µM) | inactive | 463 | 1.56 (≈ 1.48 µM) | > 250000 | 2 | – | 0.78 | –
3 | CC[C@H]1OC(=O)[C@H](C)[C@@H](O[C@H]2C[C@@](C)(OC)[C@@H](O)[C@H](C)O2)[C@H](C)[C@@H](O[C@@H]2O[C@H](C)C[C@H](N(C)C)[C@H]2O)[C@](C)(O)C[C@@H](C)CN(Cc2ccc(-c3cn(CCc4c[nH]c5ccc(F)cc45)nn3)cc2)[C@H](C)[C@@H](O)[C@]1(C)O | – | inactive | 2030 | 3.13 (≈ 2.97 µM) | > 250000 | 2 | – | 1.56 | inactive
4 | CC[C@H]1OC(=O)[C@H](C)[C@@H](O[C@H]2C[C@@](C)(OC)[C@@H](O)[C@H](C)O2)[C@H](C)[C@@H](O[C@@H]2O[C@H](C)C[C@H](N(C)C)[C@H]2O)[C@](C)(O)C[C@@H](C)CN(CCCCc2cn(CCc3c[nH]c4ccccc34)nn2)[C@H](C)[C@@H](O)[C@]1(C)O | 16 (≈ 16 µM) | inactive | 540 | 0.78 (≈ 0.779 µM) | > 250000 | 10 | – | 0.078 | –
5 | CC[C@H]1OC(=O)[C@H](C)[C@@H](O[C@H]2C[C@@](C)(OC)[C@@H](O)[C@H](C)O2)[C@H](C)[C@@H](O[C@@H]2O[C@H](C)C[C@H](N(C)C)[C@H]2O)[C@](C)(O)C[C@@H](C)CN(Cc2ccc(-c3cn(CCn4ccc5ccccc54)nn3)cc2)[C@H](C)[C@@H](O)[C@]1(C)O | 64 (≈ 61.8 µM) | inactive | 197 | 1.56 (≈ 1.51 µM) | > 250000 | 2.5 | – | 0.63 | –
6 | CC[C@H]1OC(=O)[C@H](C)[C@@H](O[C@H]2C[C@@](C)(OC)[C@@H](O)[C@H](C)O2)[C@H](C)[C@@H](O[C@@H]2O[C@H](C)C[C@H](N(C)C)[C@H]2O)[C@](C)(O)C[C@@H](C)CN(Cc2ccc(-c3cn(CCc4cn(C)c5ccccc45)nn3)cc2)[C@H](C)[C@@H](O)[C@]1(C)O | 128 (≈ 122 µM) | inactive | 641 | 6.25 (≈ 5.96 µM) | > 250000 | 4 | – | 1.56 | –
7 | CC[C@H]1OC(=O)[C@H](C)[C@@H](O[C@H]2C[C@@](C)(OC)[C@@H](O)[C@H](C)O2)[C@H](C)[C@@H](O[C@@H]2O[C@H](C)C[C@H](N(C)C)[C@H]2O)[C@](C)(O)C[C@@H](C)CN(CCCCc2cn(CCn3ccc4cc(OC)ccc43)nn2)[C@H](C)[C@@H](O)[C@]1(C)O | 16 (≈ 15.5 µM) | inactive | 238 | 1.56 (≈ 1.51 µM) | > 250000 | 10 | – | 0.16 | –
